Laboratory results reported in the array DNA melting data of Ke et al. (doi:10.1101/2024.01.08.574731).

Tests used:
[1] = melting temperature; fluorescence melt of hairpins on a sequencing array, two-state fit, raised by 9.35 °C to match UV melts; settings: sodium 0.088 M
Outline: (§1)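 Two-state fits, bootstrapped, provided melting temperature and folding enthalpy from Cy3 fluorescence normalised to pre-quench Cy3 and to control constructs. Library hairpins with annealed Cy3 and quencher oligos were imaged on a sequenced MiSeq flow cell in 50 mM Na-HEPES pH 8.0, 25 mM NaCl, at 2.5 °C intervals up to 60 °C. Four replicates were combined with inverse-variance weighting. A 9.35 °C upward shift was applied to fitted temperatures to match UV melts.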

[2] = folding enthalpy; higher = less favourable; fluorescence melt of hairpins on a sequencing array, two-state fit; settings: sodium 0.088 M
Outline: as §1

Sequence	Tm [1] [°C]	folding enthalpy [2] [kcal/mol]
GGTAGTGGAAACGCTACC (((((.(....).)))))	51.7	-34.9
GAATCCCGAAAGGGTTC (((.(((....))))))	48.1	-17.9
GGTGGGGAAACCCACC ((((((....))))))	68.1	-42.9
GATCCGGCTGCGGATC ((((((....))))))	61	-38.4
GCATCAGGAAACCGATGC (((((.(....).)))))	50	-33.4
GTACCCGAAAGGGATAC ((((((....))).)))	47	-15.3
GGCTGCGAAAGCATCGCC ((((((....)))..)))	48.5	-21.8
GATCTGCTCACAGATC ((((((....))))))	51.6	-36.9
GGAGGACGAAAGTCTTCC (((.(((....))).)))	53.5	-30.1
GGCAGAGGAAACTCTACC ((.((((....)))).))	38.3	-23.8
CGTTCGGAAACGATTACG ((((((....)))..)))	35.7	-18.1
GAGCGCGGAAACGCACCC (.(.(((....))).).)	31.7	-7.47
GGCAGAGGAAACCCTGCC (((((.(....).)))))	53.3	-37.8
GCGCCGCGAAAGCAGGGC ((.(.((....)).).))	57.4	-13.1
GTAGTCCCGAAAGGGTAC (((..(((....))))))	31.5	-10.8
GCCCCGCGAAAGCAGAGC ((.(.((....)).).))	32.8	-11.5
GTCCTAGCGAAAGCTGAC (((..(((....))))))	31.5	-12.7
AGTTAGAAATAACT (((((....)))))	25.8	-9.79
GAATGGCGAAAGCCGTTC (((.(((....))).)))	58.1	-22.4
GTTAGTGGAAACACTAAC (((((((....)))))))	54.7	-46.1
GATGGGCGAAAGCCTATC (((.(((....))).)))	53.9	-22.3
GCGGGGCCCGC ((((...))))	63.3	-34.8
GTGGACGAAAGTCCGCAC ((((((....)))..)))	55.7	-11.8

Sequence	Tm [1] [°C]	folding enthalpy [2] [kcal/mol]
GCTATGCGAAAGCTTTGC ((.(.((....)).).))	43.4	-18.2
GCGACGCGAAAGCGCAGC ((..(((....)))..))	58.9	-15.5
GCGGAGGTCCGC ((((....))))	56.4	-24.4
GCACTGACGAAAGTCTGC (((..(((....))))))	38.1	-14.3
GTGCGGACGAAAGTCCAC (((..(((....))))))	60.9	-12
GCGGCCGCCGC ((((...))))	55.1	-19.9
GCCATGGGAAACCATAGC ((.((((....)))).))	36.5	-25.6
GTTGCCCGAAAGGGAAAC (((.(((....))).)))	56.4	-32.2
GTGTAGGGAAACCTACGC (.(((((....))))).)	50	-17.9
GCGTTGGGAAACTAGCGC (((.(.(....).).)))	47.9	-35.9
GAAAACGAAAGTTCTTC ((((((....))).)))	36.1	-17.8
GCAGCCCGAAAGGGTGC (((.(((....))))))	64.4	-20.6
GACTACGAAAGTAAGGTC ((((((....)))..)))	32.7	-21.4
GATCGGGTTCCCGATC ((((((....))))))	62.8	-42.5
GGTCGGGGAAACCCAACC (((.(((....))).)))	44.9	-27
GTAATCGAAAGATACTAC ((((((....)))..)))	31.4	-18.4
GATCTAAGCTAGATC ((((((...))))))	39.5	-21.5
GATCTAATCATAGATC ((((((....))))))	38.6	-34.8
GGTGCGGGAAACCGTGCC ((..(((....)))..))	53.1	-46.1
GCTCAGCGAAAGCAGGGC ((.(.((....)).).))	51.9	-19
GTAACGGGAAACCATTAC ((((.((....)).))))	28.4	-11.8
GTGTGCGGAAACGTACGC (.((.((....)).)).)	48	-27.3
GGAACCGAAAGGTAGTCC ((((((....)))..)))	29.8	-12
